Holding throughout (assay type): cell-based
In assay [1] the target is Toll-like receptor 2 (Homo sapiens) (UniProt O60603). The experiment in a line: Antagonist activity at human TLR2 expressed in HEK-blue cells assessed as inhibition of Pam3CSK4-induced NF-kappaB activation-mediated SEAP production at 25 uM after 24 hrs by Quanti-blue-based assay. An outline of the steps: (§1)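 HEK-Blue hTLR2 cells in DMEM with 10% serum and antibiotics, plated at 4 × 10⁴ cells per well for 24 h. Medium then replaced with compound plus agonist for 24 h at 37 °C. Agonists (final): Pam₃CSK₄ 10 ng/ml (TLR1/2), Pam₂CSK₄ 10 ng/ml (TLR2/6), Poly I:C 10 µg/ml (TLR3). Supernatant mixed 1:1 with Quanti-Blue; SEAP read at OD 620 nm after 15–30 min.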
Toll-like receptor 2 (Homo sapiens), sequence (O60603 whole entry): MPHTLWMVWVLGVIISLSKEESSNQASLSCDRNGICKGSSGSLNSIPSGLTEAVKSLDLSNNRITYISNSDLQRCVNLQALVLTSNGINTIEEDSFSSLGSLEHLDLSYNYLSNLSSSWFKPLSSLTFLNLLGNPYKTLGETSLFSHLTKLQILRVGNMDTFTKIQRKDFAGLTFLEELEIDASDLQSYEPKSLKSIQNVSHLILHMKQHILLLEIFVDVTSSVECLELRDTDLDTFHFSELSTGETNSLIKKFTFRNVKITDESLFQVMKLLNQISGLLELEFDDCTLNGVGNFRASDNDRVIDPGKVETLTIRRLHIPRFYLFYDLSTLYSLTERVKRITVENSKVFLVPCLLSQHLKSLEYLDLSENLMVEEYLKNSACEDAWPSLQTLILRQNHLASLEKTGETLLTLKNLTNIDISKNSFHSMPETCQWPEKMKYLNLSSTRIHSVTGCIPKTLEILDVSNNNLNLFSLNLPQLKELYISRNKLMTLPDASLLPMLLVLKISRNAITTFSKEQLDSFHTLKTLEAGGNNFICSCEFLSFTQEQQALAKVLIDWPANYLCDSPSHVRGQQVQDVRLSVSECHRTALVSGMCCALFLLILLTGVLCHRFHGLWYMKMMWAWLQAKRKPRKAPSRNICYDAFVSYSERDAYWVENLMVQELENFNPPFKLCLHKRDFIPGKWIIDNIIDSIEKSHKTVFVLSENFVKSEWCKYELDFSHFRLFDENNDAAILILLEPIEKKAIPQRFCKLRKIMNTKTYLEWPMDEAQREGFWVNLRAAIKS

For assay [2] the target is unchanged. The assay is described as follows: Antagonist activity at human TLR2 expressed in HEK-blue cells assessed as inhibition of Pam3CSK4-induced NF-kappaB activation-mediated SEAP production at 50 uM after 24 hrs by Quanti-blue-based assay. Summed up:
as §1

For assay [3], the target named is Toll-like receptor 1/2 (Homo sapiens) (UniProt O60603+Q15399). The assay is described as follows: Antagonist activity at human TLR1/2 expressed in HEK-blue cells assessed as inhibition of Pam3CSK4-induced IL-8 mRNA expression at 100 uM preincubated for 1 hr followed by Pam3CSK4 induction measured after 1 hr by qRT-PCR method relative to control.
For a further assay, the target named is TLR2/TLR6 (Homo sapiens) (UniProt O60603+Q9Y2C9). The assay is described as follows: Antagonist activity at human TLR2/6 expressed in HEK-blue cells assessed as inhibition of Pam2CSK4-induced IL-8 mRNA expression at 100 uM preincubated for 1 hr followed by Pam2CSK4 induction measured after 1 hr by qRT-PCR method relative to control.

In ChEMBL document CHEMBL4219143, “Synthesis, structure-activity relationships and preliminary mechanism study of N-benzylideneaniline derivatives as potential TLR2 inhibitors” (Bioorg Med Chem, 2018) one finds inhibition data, which are given here for 49 compounds.

For the compound `COc1ccc(/N=C/c2cccc3ccccc23)cc1`, the inhibition is 5.21% in assay [1] and 1.97% in assay [2].

For the compound `CCOc1cccc(/C=N/c2cccc(C(=O)O)c2C)c1O`, the inhibition in assay [1] is 5.43%; in assay [2] it was 38%.

As to `COc1cccc(/C=N/c2ccc(-c3ccccc3)cc2)c1`, the inhibition in assay [1] and in assay [2] was 0% throughout.

Take `CCOc1cccc(/C=N/c2ccccc2C(=O)c2ccc(Cl)cc2)c1O`: the inhibition in assay [1] came out at 35.5%; in assay [2], 70.7%.

As for `COc1ccc(/N=C/c2c(O)ccc3ccccc23)cc1`, the inhibition in assay [1] came out at 3.66%; in assay [2], 0%.

As for `CCOc1cccc(/C=N/c2cccc(C(=O)O)c2)c1O`, the results for the inhibition in assay [1] and in assay [2] were 6.93% and 19.4%, respectively.

For the compound `O=C(O)c1ccc(C(F)(F)F)cc1/N=C/c1c(O)ccc2ccccc12`, the inhibition in assay [1] turned out to be 2.53%; in assay [2] it was 0%.

Regarding `COc1cccc(/C=N/c2cccc(C(=O)O)c2C)c1`, the inhibition turned out to be 0.99% in assay [1] and 1.61% in assay [2].

For `Oc1ccc(/N=C/c2c(O)ccc3ccccc23)cc1`, the inhibition in assay [1] and in assay [2] was 0% in each case.

On to `COc1cccc(/C=N/c2ccc(O)cc2)c1`, for which the values for the inhibition in assay [1] and in assay [2] were 0.74% and 56.4%, respectively.

`Oc1ccc2ccccc2c1/C=N/c1ccc(-c2ccccc2)cc1`: the inhibition in assay [1] turned out to be 5.35%; in assay [2] it was 1.41%.

Consider `Cc1c(/N=C/c2ccc(C(F)(F)F)cc2)cccc1C(=O)O`, for which the inhibition in assay [1] and in assay [2] was 0% throughout.

In the case of `COc1cccc(/C=N/c2cccc(C(=O)O)c2)c1O`, the inhibition was 0% in assay [1] and 23.7% in assay [2].

For `C(=C\c1ccccc1)/C=N/c1ccc(-c2ccccc2)cc1`, the inhibition came to 5.63% in assay [1] and 3.1% in assay [2].

As to `COc1ccc(/N=C\c2c[nH]c3ccccc23)cc1`, the values for the inhibition in assay [1] and in assay [2] were 2.11% and 0%, respectively.

For `COc1cccc(/C=N/c2ccc(-c3ccccc3)cc2)c1O`, the figures for the inhibition in assay [1] and in assay [2] were 23.3% and 75.3%, respectively.

With `Cc1cccc(/N=C/c2c(O)ccc3ccccc23)c1C(=O)O`, the inhibition in assay [1] and in assay [2] was 0% in each case.

In the case of `CCOc1cccc(/C=N/c2ccc(O)cc2)c1O`, the inhibition in assay [1] is 5.77%; in assay [2], 75.7%.

`Oc1ccc(/N=C/C=C/c2ccccc2)cc1`: the results for the inhibition in assay [1] and in assay [2] were 27.5% and 95.8%, respectively.

As to `CCOc1cccc(/C=N/c2ccccc2C(=O)c2ccccc2)c1O`, the results for the inhibition in assay [1] and in assay [2] were 3.59% and 49%, respectively.

Consider `COc1cc(/C=N/c2cc(N)cc(C(=O)O)c2)ccc1O`, for which the inhibition in assay [1] and in assay [2] was 0% each time.

With `O=C(c1ccc(Cl)cc1)c1ccccc1/N=C/c1c(O)ccc2ccccc12`, the inhibition is 3.09% in assay [1] and 22.9% in assay [2].

Take `COc1ccc(/N=C/C=C/c2ccccc2)cc1`: the inhibition in assay [1] is 3.99%; in assay [2] it was 15.1%.

With `Oc1ccc(/N=C/c2cccc3ccccc23)cc1`, the results for the inhibition in assay [1] and in assay [2] were 44% and 98.8%, respectively.

Turning to `FC(F)(F)c1ccc(/C=N/c2ccc(-c3ccccc3)cc2)cc1`, the inhibition stood at 5.07% in assay [1] and 0.75% in assay [2].

Regarding `COc1ccc(/N=C/c2ccc(O)c(OC)c2)cc1`, the inhibition in assay [1] and in assay [2] was 0% throughout.

In the case of `C(=N\c1ccc(-c2ccccc2)cc1)/c1cccc2ccccc12`, the inhibition in assay [1] and in assay [2] was 0% throughout.

On to `C(=N/c1ccc(-c2ccccc2)cc1)/c1c[nH]c2ccccc12`, for which the results for the inhibition in assay [1] and in assay [2] were 2.35% and 3.8%, respectively.

In the case of `COc1cccc(/C=N/c2ccccc2C(=O)c2ccccc2)c1O`, the inhibition in assay [1] is 1.86%; in assay [2], 30%.

With `COc1cccc(/C=N/c2ccc(O)cc2)c1O`, the figures for the inhibition in assay [1] and in assay [2] were 14.9% and 91.1%, respectively.

Turning to `Cc1cccc(/N=C/c2cccc(O)c2O)c1C(=O)O`, the inhibition was found to be 15% in assay [1] and 21.2% in assay [2].

For the compound `COc1cccc(CNc2ccccc2C(=O)c2ccc(Cl)cc2)c1O`, the inhibition amounted to 0% in assay [1] and 19.2% in assay [2].

With `O=C(O)c1cccc(/N=C/c2c(O)ccc3ccccc23)c1`, the inhibition in assay [1] and in assay [2] was 0% throughout.

Consider `O=C(c1ccccc1)c1ccccc1/N=C/c1c(O)ccc2ccccc12`, for which the inhibition worked out at 2.72% in assay [1] and 0% in assay [2].

Regarding `Cc1c(/N=C/c2c(O)ccc3ccccc23)cccc1C(=O)O`, the inhibition in assay [1] and in assay [2] was 0% throughout.

Take `COc1cc(/C=N/c2ccc(O)cc2)ccc1O`: the inhibition in assay [1] is 7.51%; in assay [2], 62.7%.

As for `CCOc1cccc(/C=N/c2ccc(-c3ccccc3)cc2)c1O`, the inhibition stood at 24.2% in assay [1] and 64.1% in assay [2].

Consider `COc1ccc(/N=C/c2cccc(OC)c2O)cc1`, for which the inhibition in assay [1] amounted to 3.77%; in assay [2], 45.6%.

As for `COc1ccc(/N=C/c2cccc(O)c2O)cc1`, the inhibition in assay [1] amounted to 17%; in assay [2] it was 44.9%.

`COc1cccc(/C=N/c2cccc(C(=O)O)c2C)c1O`: the inhibition in assay [1] is 14.9%; in assay [2] it was 51.8%; in assay [3], greater than 50%; at TLR2/TLR6 (Homo sapiens), greater than 50%.

Consider `O=C(O)c1cccc(/N=C/c2cccc(O)c2O)c1`, for which the figures for the inhibition in assay [1] and in assay [2] were 5% and 9.05%, respectively.

As for `Cc1c(/N=C/C=C/c2ccccc2)cccc1C(=O)O`, the inhibition in assay [1] came to 1.74%; in assay [2], 14.4%.

Turning to `O=C(O)c1ccc(C(F)(F)F)cc1/N=C\c1c[nH]c2ccccc12`, the inhibition in assay [1] stood at 0.33%; in assay [2] it was 5.77%.

As to `COc1cc(/C=N/c2ccc(-c3ccccc3)cc2)ccc1O`, the inhibition in assay [1] worked out at 2.39%; in assay [2], 0%.

As for `Cc1c(/N=C\c2c[nH]c3ccccc23)cccc1C(=O)O`, the inhibition was 2.39% in assay [1] and 2.58% in assay [2].

On to `CCOc1cccc(/C=N/c2cccc(C)c2C(=O)O)c1O`, for which the inhibition in assay [1] turned out to be 2.39%; in assay [2], 27.8%.

In the case of `COc1ccc(/N=C/c2cccc(OC)c2OC)cc1`, the inhibition in assay [1] and in assay [2] was 0% throughout.

Consider `CCOc1cccc(/C=N/c2ccc(OC)cc2)c1O`, for which the inhibition in assay [1] is 8.33%; in assay [2] it was 35.2%.

Turning to `COc1cccc(/N=C/c2ccc(C(F)(F)F)cc2)c1`, the inhibition worked out at 7.27% in assay [1] and 0.28% in assay [2].
